# Compound activity (PubChem BioAssay)
# Shown are actives, neighbours in structure and some others; about 2.5% of the full set was active somewhere.
# UCH37 DUB inh = human UCH37 deubiquitinating enzyme inhibition; Q9Y5K5; purified proteasome/UCH37, Ub-AMC cleavage fluorescence; inhibition, % (no concentration beside the values); 330,000 tested, 0.33% active; AID 588478;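 active = mean inhibition over replicate wells above about 20%, limit read from the data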;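 note: 0% = compound-free wells with enzyme and 100% = wells lacking proteasome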
# Target sequence (Q9Y5K5 whole entry, looked up): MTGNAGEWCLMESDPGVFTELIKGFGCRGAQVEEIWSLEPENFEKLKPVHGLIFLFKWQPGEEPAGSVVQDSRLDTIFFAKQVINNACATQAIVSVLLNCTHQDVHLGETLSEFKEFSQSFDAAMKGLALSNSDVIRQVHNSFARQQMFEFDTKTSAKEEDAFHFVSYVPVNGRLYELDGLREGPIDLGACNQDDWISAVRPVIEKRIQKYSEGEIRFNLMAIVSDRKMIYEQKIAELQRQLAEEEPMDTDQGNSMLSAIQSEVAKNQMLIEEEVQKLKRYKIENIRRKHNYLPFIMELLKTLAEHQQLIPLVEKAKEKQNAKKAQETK
#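 Material: Human UCH37 enzyme supplied as purified proteasome complex | Schedule: 30 min preincubation with enzyme, 25 min cleavage at room temperature | Detection: AMC fluorescence 355/460 nm | Measure: % inhibition of Ub-AMC cleavage fluorescence | Controls: Wells without proteasome as full block, compound-free enzyme plus substrate as uninhibited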
# MEKK3 PB1 HTS = modulators (inhibitors or enhancers) of MEK5 binding to human MEKK3 PB1 domain; bead-based flow cytometry, Alexa488-MEK5 binding to MEKK3; actives lie on both sides; 0 = blocked by unlabeled MEK5, 100 = vehicle; Q99759; binding response (% of control), % at 10 µM; 290,000 tested, 1.4% active;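 active = binding response more than 3 SD above or below the average of its plate-row segment, actives on both sides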;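 note: Alexa488 bead fluorescence after subtracting the streptavidin-only scavenger bead signal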
# Rce1 inhib = yeast Ras-converting enzyme inhibition. yeast membranes, quenched prenylated peptide cleavage fluorescence. Q03530. calls only. 290,000 tested, 0.27% active;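 active = fall in fluorescence gain of 50% or more versus controls, with final raw signal at or below 3038400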;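 note: plate controls were neutral control wells for no effect and wells lacking membranes for full effect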
# Target sequence (Q03530 whole entry, looked up): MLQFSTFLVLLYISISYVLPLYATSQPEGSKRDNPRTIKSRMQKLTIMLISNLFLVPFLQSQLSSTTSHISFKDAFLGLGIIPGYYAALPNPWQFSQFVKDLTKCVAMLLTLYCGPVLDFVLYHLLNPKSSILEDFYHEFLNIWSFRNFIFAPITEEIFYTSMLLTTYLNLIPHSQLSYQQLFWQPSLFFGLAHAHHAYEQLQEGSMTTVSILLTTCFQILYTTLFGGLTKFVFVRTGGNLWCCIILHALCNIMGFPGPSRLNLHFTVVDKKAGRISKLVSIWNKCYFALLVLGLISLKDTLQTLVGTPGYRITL
# MEKK2mut PB1 HTS = signal of MEK5 binding to mutant human MEKK2 PB1 domain | bead flow cytometry, Alexa488-MEK5 binding to MEKK2 mutant | percent response, % at 10 µM | 290,000 tested, 0.35% active | AID 1530; in the data active = percent response above about 24%, passing the limit was not always enough
# MEKK2wt PB1 HTS = raises or lowers MEK5 binding to wildtype human MEKK2 PB1 domain. Q9Y2U5. bead flow cytometry, Alexa488-MEK5 binding to MEKK2 WT; actives lie on both sides. binding response (% of control), % at 10 µM. 290,000 tested, 1.1% active. AID 1531; in the data active = binding response below about 67% or above about 130%
# T cell HTS = modulates CD8 T cell binding to vesicles. 2C CD8+ T cell-vesicle binding, flow cytometry; hits give low values. response (vesicle binding), % at 7 µM. 330,000 tested, 0.068% active. AID 2052;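 active = response, share of CD8 T cells binding vesicles, and their 90th percentile fluorescence all below set limits, cut at about 80% in these data, passing the limit was not always enough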;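 note: values below 100% mean blocked vesicle binding to the CD8+ T cells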
#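 Assay system: 2C TCR transgenic mouse naive CD8+ T cells, MACS-purified | Read-out: CD8+ gate FL2 mean fluorescence as % of same-row positive control | Signal: High-throughput flow cytometry with anti-B7-1 and anti-CD8 staining | Timing: Binding step 1.5 h, 37 °C, antibody labelling 20 min, ice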
# MEKK2wt confirm = raises or lowers MEK5 binding to wildtype human MEKK2, retest; shares compounds with MEKK3 PB1 HTS; bead flow cytometry, Alexa488-MEK5 binding to MEKK2 WT; actives lie on both sides; binding response (% of control), % at 10 µM; 5,900 tested, 2.4% active; in the data active = binding response below about 16% or above about 210%; inactive = in between
# MEKK2mut-MEK5 = signal of MEK5 binding to mutant human MEKK2, retest | shares compounds with MEKK3 PB1 HTS | bead flow cytometry, Alexa488-MEK5 binding to MEKK2 mutant | percent response, % at 10 µM | 5,900 tested, 2% active | AID 1893; in the data active = percent response mostly above about 71%, no sharp cut-off; inactive = mostly below about 38%;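 note: higher means compound restores mutant binding toward wildtype level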
# MEKK3 confirm = MEKK3-MEK5 PB1 inhibition, single concentration confirmation | 5,900 tested, 1.8% active | binding response (% of control), % at 10 µM | shares compounds with MEKK3 PB1 HTS | AID 1894 | bead flow cytometry, Alexa488-MEK5 binding to MEKK3; hits give low values;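 active = binding response below 72% of control, or above a set upper limit, though filed actives all read lower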;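 note: 100% = DMSO only wells and 0% = binding blocked by excess unlabeled MEK5; lower values mean stronger disruption of MEK5 binding to MEKK3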
# * marks the source's active call; other numbers are inactive results; i = inactive; . = not tested or not shown; ! = not active in a repeat; [ ] = another dose, or the depositor's remark.
SMILES,UCH37 DUB inh,MEKK3 PB1 HTS,Rce1 inhib,MEKK2mut PB1 HTS,MEKK2wt PB1 HTS,T cell HTS,MEKK2wt confirm,MEKK2mut-MEK5,MEKK3 confirm
Cc1ccc(-n2cc(CN(C)CCc3cn[nH]c3)c(-c3cccc(C)c3)n2)cc1,-0.7,100.0,i,47.0,158.0*,231.5,119.0,8.0,107.0
Cc1ccc(S(=O)(=O)N(C)C)cc1NC(=O)C(C)OC(=O)c1ccc2c(=O)n3c(nc2c1)CCC3 (stereo not given),-7.7,.,.,.,.,.,.,.,.
COc1ccc(Cl)cc1NC(=O)CC(C)=NNC(=O)c1ccccc1Cl,3.7,.,.,.,.,.,.,.,.
COc1cccc2c1C(=O)c1c(O)c3c(c(O)c1C2=O)C[C@@](O)(C(C)=O)C[C@@H]3O[C@H]1C[C@H](N)[C@H](O)[C@H](C)O1,3.9,99.0,.,0.0,84.0,.,.,.,.
O=C(N1CCOCC1)N1CCN(c2ccccn2)CC1,-0.8,98.0,i,11.0,100.0,195.2,.,.,.
O=C(c1ccco1)N1CCN(S(=O)(=O)N2CCOCC2)CC1,1.7,100.0,i,-2.0,102.0,251.4,.,.,.
COc1ccc(-c2nc(NC(=O)Cn3c(=O)oc4ccccc43)sc2C)cc1,2.1,143.0*,i,1.0,112.0,629.5,101.0,1.0,108.0
COc1ccccc1CN1CCCC(C(=O)N(C)Cc2ccccc2)C1 (stereo not given),4.6,89.0,i,-1.0,95.0,.,.,.,.
COc1ccc(NC(=O)Cn2cnc3ccccc3c2=O)cc1OC,0.5,97.0,i,-1.0,98.0,243.9,.,.,.
COCCNC(=S)NN=C(C)c1cc2ccccc2o1,16.8,.,.,.,.,.,.,.,.
COc1ccc(Cn2cc3c(-c4ccc(F)cc4)nnc-3c3cc(OC)c(OC)cc32)cc1,-45.0,118.0,.,57.0*,188.0*,822.7,208.0*,81.0*,109.0
NC(=O)Cn1cc(C=NNS(=O)(=O)c2ccc(F)cc2)c2ccccc21,3.6,.,.,.,.,.,.,.,.
O=C(CCCOc1ccccc1)NCCc1nc2ccccc2[nH]1,6.1,74.0*[inhibitor],i,-6.0,87.0,310.3,106.0,5.0,101.0
COc1c2occc2c(OC(C)=O)c2c(=O)cc(C)oc12,3.7,80.0*[inhibitor],i,49.0*,79.0,754.6,98.0,-5.0,100.0
COc1cccc(C(=O)NCCCN2CCN(CCCNC(=O)c3cccc(OC)c3)CC2)c1,1.0,128.0*,i,1.0,107.0,300.7,115.0,12.0,103.0
Nc1nnnn1N=Cc1ccccc1,4.4,.,.,.,.,.,.,.,.
COc1cc(/C=C/C(=O)OCC(=O)Nc2ccc(C)c(S(=O)(=O)N3CCCCC3)c2)ccc1O,-14.0,147.0*,i,0.0,108.0,160.3,103.0,-6.0,103.0
Nc1nonc1-n1nnc(C(=O)NN=Cc2ccc(O)cc2)c1COc1ccc(F)cc1,1.5,.,.,.,.,.,.,.,.
CC(N=c1ccccn1C(=O)Nc1ccc(Cl)cc1)c1ccco1 (stereo not given),1.7,99.0,i,-5.0,96.0,554.2,.,.,.
N#Cc1nc(-c2ccc(F)cc2)oc1NCc1cccc2c1OCO2,-14.0,110.0,i,13.0,113.0,439.7,.,.,.
CCc1ccc(OCc2cccc(C(=O)NN=Cc3cnn(C)c3C)c2)cc1,-14.4,.,.,.,.,.,.,.,.
COc1cc(/C=N\NC(=O)CNC(=O)C2COc3ccccc3O2)ccc1O (stereo not given),.,134.0*,i,29.0,170.0*,243.9,95.0,-2.0,97.0
CC(C)(C)c1cc[n+](C2=C([O-])c3ccccc3C(=O)/C2=N\S(=O)(=O)c2ccccc2)cc1,9.7,100.0,i,2.0,101.0,232.1,.,.,.
CC1CCCCC1NC(=O)CON=Cc1ccc(OC(F)F)cc1 (stereo not given),3.2,.,.,.,.,.,.,.,.
Cc1ccccc1N1C(=O)c2cccc3cccc(c23)C1=O,-0.5,106.0,i,26.0*,107.0,296.8,104.0,2.0,106.0
SMILES,UCH37 DUB inh,MEKK3 PB1 HTS,Rce1 inhib,MEKK2mut PB1 HTS,MEKK2wt PB1 HTS,T cell HTS,MEKK2wt confirm,MEKK2mut-MEK5,MEKK3 confirm
O=C(Nc1cc(C(F)(F)F)ccc1Cl)C(NCc1ccccc1)c1ccccc1 (stereo not given),1.5,101.0,i,-1.0,107.0,0.0,.,.,.
O=S(=O)(NN=Cc1ccc(-c2ccccc2Cl)o1)c1ccccc1,5.7,.,.,.,.,.,.,.,.
O=C(COc1ccc(Cl)cc1Cl)NN=C1CCCc2ccccc21,4.4,.,.,.,.,.,.,.,.
COc1cc(-n2c(=O)c3ccccc3n(Cc3ccccc3)c2=O)cc(OC)c1OC,4.7,134.0*,.,8.0,127.0,312.4,101.0,-3.0,101.0
CN(C)CCNc1oc(/C=C/c2ccccc2)nc1C#N,i,97.0,i,9.0,104.0,205.3,.,.,.
Cc1c(NC(=O)CN2C(=O)NC(C)(c3ccccc3)C2=O)c(=O)n(-c2ccccc2)n1C (stereo not given),3.5,140.0*,i,0.0,103.0,250.7,105.0,0.0,99.0
O=C(CCCn1c(=O)[nH]c2ccsc2c1=O)Nc1ccc(F)cc1,5.2,54.0*[inhibitor],i,1.0,68.0,318.6,97.0,3.0,98.0
O=C1NCCCC1=NNc1cc(F)ccc1F,6.9,.,.,.,.,.,.,.,.
COc1ccc(C=NNC(=O)c2nnn(-c3nonc3N)c2CN(C)C2CCCCC2)cc1,2.8,.,.,.,.,.,.,.,.
Nc1nc(NCc2ccccc2)nc(NCc2ccccc2)c1[N+](=O)[O-],4.2,152.0*,i,1.0,112.0,476.1,106.0,6.0,106.0
COC(=O)c1ccc(C)c(-n2c(C)cc(C=O)c2C)c1,-0.2,150.0*,i,0.0,112.0,256.5,97.0,1.0,95.0
Nc1c2c(nc3sc4c(c13)CCCCC4)CCCCC2,0.8,139.0*,i,1.0,111.0,249.0,107.0,2.0,101.0
COc1cccc(NC(=O)CN(c2cccc(C(F)(F)F)c2)S(C)(=O)=O)c1,1.1,80.0*[inhibitor],i,-4.0,81.0,294.8,101.0,2.0,100.0
COc1ccc(-n2nc(C(=O)NCC(=O)NC(C)C)c3ccccc3c2=O)cc1,3.8,100.0,i,5.0,101.0,961.6,.,.,.
OCc1cc(C(O)CNCCCCCCOCCCCc2ccccc2)ccc1O (stereo not given),-19.3,112.0,i,9.0,144.0*!,145.9,120.0,2.0,103.0
CCOC(=O)C1=C(C)N=c2sc(=Cc3cccc([N+](=O)[O-])c3O)c(=O)n2C1c1cc(OC)c(OC)c(OC)c1 (stereo not given),11.3,.,.,.,.,.,.,.,.
O=C(O)COc1ccccc1C=NNC(=O)/C(=C\c1ccc2c(c1)OCO2)NC(=O)c1ccccc1,3.6,.,.,.,.,.,.,.,.
NC(=O)NN=C/C=C/c1ccccc1,2.4,.,.,.,.,.,.,.,.
Fc1ccc(NC(=S)Nc2ccc(Cl)cc2)cc1,6.1,141.0*,i,5.0,129.0,557.7,99.0,-5.0,97.0
